Key:
[1] = Clearance in Sprague-Dawley rat at 2.45 mg/kg, iv; format: ADME, organism-based; design: dose 2.45 mg/kg, route intravenous; details: in vivo
In short: (§1)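 Animals (n = 3/group; male mouse, Sprague-Dawley rat, beagle dog, cynomolgus monkey) got a single iv dose in dimethyl isosorbide/ethanol/PEG400/D5W (10%/15%/35%/40%) at 1 mL/kg. Heparinized blood was drawn via an indwelling carotid cannula from predose to 48 h. Plasma was assayed by LC/MS/MS (LLOQ 1 ng/mL, linear 1–2500 ng/mL). Parameters came from noncompartmental analysis of mean profiles using measured doses.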

[2] = molecular target: Cystic fibrosis transmembrane conductance regulator (Homo sapiens, UniProt P13569, F508DEL); assay: Potentiation of human CFTR F508del mutant expressed in mouse NIH-3T3 cells after 30 mins by fluorescent voltage sensing optical assay; format: cell-based, NIH3T3
In short: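 NIH-3T3 fibroblasts stably expressing human F508del-CFTR were held 16–24 h at 27 °C to correct misfolding. Cells were washed in NaCl/HEPES bath, pH 7.4, then loaded with voltage-sensing dyes plus compound for 30 min at room temperature. Cl−-free bath with forskolin was added once, and membrane potential change was read by fluorescence. EC50 is mean ± SD of at least three determinations.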

[3] = AUC (0 to infinity) in Sprague-Dawley rat at 2.45 mg/kg, iv; format: ADME, organism-based; design: time infinity, dose 2.45 mg/kg, route intravenous; details: plasma
In short: (§2)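 Male Sprague−Dawley rats, n = 3/group, single iv dose in dimethyl isosorbide/ethanol/PEG400/D5W (10%/15%/35%/40%) at 1 mL/kg. Carotid cannula blood at predose, 5, 15, 30, 45 min and 1, 2, 4, 6, 8, 12, 24, 36, 48 h. Plasma levels by LC/MS/MS (LLOQ 1 ng/mL, linear 1–2500 ng/mL). Noncompartmental analysis of mean profiles using measured doses.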

[4] = Volume of distribution at steady state in Sprague-Dawley rat at 2.45 mg/kg, iv; format: ADME, organism-based; design: dose 2.45 mg/kg, route intravenous; details: in vivo, read-out: Vdss; in short: as §1
[5] = Half life in Sprague-Dawley rat at 2.45 mg/kg, iv; format: ADME, organism-based; design: dose 2.45 mg/kg, route intravenous; details: in vivo; in short: as §1
[6] = test system: Cystic fibrosis transmembrane conductance regulator (Homo sapiens), P13569 [F508del]; assay: Potentiation of human CFTR F508del mutant expressed in mouse NIH-3T3 cells at 30 uM after 30 mins by fluorescent voltage sensing optical assay relative to VRT-532; format: cell-based; details: NIH3T3
In short: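 Same F508del-CFTR NIH-3T3 membrane-potential assay: 27 °C correction for 16–24 h, dye plus compound for 30 min at room temperature, then forskolin in Cl−-free bath. Compounds below 50% activity at 30 μM were not titrated. Their response at 30 μM is given as % of VRT-532.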

[7] = Half life in Sprague-Dawley rat at 1.57 mg/kg, iv; format: ADME, organism-based; design: dose 1.57 mg/kg, route intravenous; details: in vivo; in short: as §1
[8] = Volume of distribution at steady state in Sprague-Dawley rat at 1.57 mg/kg, iv; format: ADME, organism-based; design: dose 1.57 mg/kg, route intravenous; details: in vivo, read-out: Vdss; in short: as §1
[9] = AUC (0 to infinity) in Sprague-Dawley rat at 1.57 mg/kg, iv; format: ADME, organism-based; design: time infinity, dose 1.57 mg/kg, route intravenous; details: plasma; in short: as §2
[10] = Clearance in Sprague-Dawley rat at 1.57 mg/kg, iv; format: ADME, organism-based; design: dose 1.57 mg/kg, route intravenous; details: in vivo; in short: as §1
[11] = Volume of distribution at steady state in Sprague-Dawley rat at 1.29 mg/kg, iv; format: ADME, organism-based; design: dose 1.29 mg/kg, route intravenous; details: in vivo, read-out: Vdss; in short: as §1
[12] = Clearance in Sprague-Dawley rat at 1.29 mg/kg, iv; format: ADME, organism-based; design: dose 1.29 mg/kg, route intravenous; details: in vivo; in short: as §1
[13] = Half life in Sprague-Dawley rat at 1.29 mg/kg, iv; format: ADME, organism-based; design: dose 1.29 mg/kg, route intravenous; details: in vivo; in short: as §1
[14] = AUC (0 to infinity) in Sprague-Dawley rat at 1.29 mg/kg, iv; format: ADME, organism-based; design: dose 1.29 mg/kg, route intravenous, time infinity; details: plasma; in short: as §2
[15] = Volume of distribution at steady state in beagle dog at 0.9 mg/kg, iv; format: ADME, organism-based, Canis lupus familiaris; design: dose 0.9 mg/kg, route intravenous; details: in vivo, read-out: Vdss; in short: as §1
[16] = Clearance in Cynomolgus monkey at 0.8 mg/kg, iv; format: ADME, organism-based, Macaca fascicularis; design: dose 0.8 mg/kg, route intravenous; details: in vivo; in short: as §1
[17] = Clearance in mouse at 3 mg/kg, iv; format: ADME, organism-based; design: dose 3 mg/kg, route intravenous; details: in vivo; in short: as §1
[18] = Half life in mouse at 3 mg/kg, iv; format: ADME, organism-based; design: dose 3 mg/kg, route intravenous; details: in vivo; in short: as §1
[19] = Half life in beagle dog at 0.9 mg/kg, iv; format: ADME, organism-based, Canis lupus familiaris; design: dose 0.9 mg/kg, route intravenous; details: in vivo; in short: as §1
[20] = AUC (0 to infinity) in Sprague-Dawley rat at 3 mg/kg, po; format: ADME, organism-based; design: time infinity, dose 3 mg/kg, route oral; details: plasma
In short: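 Single oral dose, n = 3/group. Heparinized carotid-cannula blood was sampled at predose, 0.25, 0.5, 1, 1.5, 2, 4, 8, 12 and 24 h. Plasma levels were measured by LC/MS/MS (LLOQ 1 ng/mL). AUC and bioavailability were derived by noncompartmental analysis of mean concentration–time profiles against the iv arm.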

[21] = molecular target: Cytochrome P450 2E1 (Homo sapiens, UniProt P05181); assay: Inhibition of CYP2E1 (unknown origin); format: ADME
[22] = test system: Canis familiaris; assay: AUC (0 to infinity) in beagle dog at 3.8 mg/kg, po; details: in vivo
[23] = Volume of distribution at steady state in Cynomolgus monkey at 0.8 mg/kg, iv; format: ADME, organism-based, Macaca fascicularis; design: dose 0.8 mg/kg, route intravenous; details: in vivo, read-out: Vdss; in short: as §1
[24] = Half life in Cynomolgus monkey at 0.8 mg/kg, iv; format: ADME, organism-based, Macaca fascicularis; design: dose 0.8 mg/kg, route intravenous; details: in vivo; in short: as §1
[25] = Volume of distribution at steady state in mouse at 3 mg/kg, iv; format: ADME, organism-based; design: dose 3 mg/kg, route intravenous; details: in vivo, read-out: Vdss; in short: as §1
[26] = test system: Canis familiaris; assay: Oral bioavailability in beagle dog at 3.8 mg/kg; details: in vivo

Chain of Cystic fibrosis transmembrane conductance regulator (P13569 as listed by the source): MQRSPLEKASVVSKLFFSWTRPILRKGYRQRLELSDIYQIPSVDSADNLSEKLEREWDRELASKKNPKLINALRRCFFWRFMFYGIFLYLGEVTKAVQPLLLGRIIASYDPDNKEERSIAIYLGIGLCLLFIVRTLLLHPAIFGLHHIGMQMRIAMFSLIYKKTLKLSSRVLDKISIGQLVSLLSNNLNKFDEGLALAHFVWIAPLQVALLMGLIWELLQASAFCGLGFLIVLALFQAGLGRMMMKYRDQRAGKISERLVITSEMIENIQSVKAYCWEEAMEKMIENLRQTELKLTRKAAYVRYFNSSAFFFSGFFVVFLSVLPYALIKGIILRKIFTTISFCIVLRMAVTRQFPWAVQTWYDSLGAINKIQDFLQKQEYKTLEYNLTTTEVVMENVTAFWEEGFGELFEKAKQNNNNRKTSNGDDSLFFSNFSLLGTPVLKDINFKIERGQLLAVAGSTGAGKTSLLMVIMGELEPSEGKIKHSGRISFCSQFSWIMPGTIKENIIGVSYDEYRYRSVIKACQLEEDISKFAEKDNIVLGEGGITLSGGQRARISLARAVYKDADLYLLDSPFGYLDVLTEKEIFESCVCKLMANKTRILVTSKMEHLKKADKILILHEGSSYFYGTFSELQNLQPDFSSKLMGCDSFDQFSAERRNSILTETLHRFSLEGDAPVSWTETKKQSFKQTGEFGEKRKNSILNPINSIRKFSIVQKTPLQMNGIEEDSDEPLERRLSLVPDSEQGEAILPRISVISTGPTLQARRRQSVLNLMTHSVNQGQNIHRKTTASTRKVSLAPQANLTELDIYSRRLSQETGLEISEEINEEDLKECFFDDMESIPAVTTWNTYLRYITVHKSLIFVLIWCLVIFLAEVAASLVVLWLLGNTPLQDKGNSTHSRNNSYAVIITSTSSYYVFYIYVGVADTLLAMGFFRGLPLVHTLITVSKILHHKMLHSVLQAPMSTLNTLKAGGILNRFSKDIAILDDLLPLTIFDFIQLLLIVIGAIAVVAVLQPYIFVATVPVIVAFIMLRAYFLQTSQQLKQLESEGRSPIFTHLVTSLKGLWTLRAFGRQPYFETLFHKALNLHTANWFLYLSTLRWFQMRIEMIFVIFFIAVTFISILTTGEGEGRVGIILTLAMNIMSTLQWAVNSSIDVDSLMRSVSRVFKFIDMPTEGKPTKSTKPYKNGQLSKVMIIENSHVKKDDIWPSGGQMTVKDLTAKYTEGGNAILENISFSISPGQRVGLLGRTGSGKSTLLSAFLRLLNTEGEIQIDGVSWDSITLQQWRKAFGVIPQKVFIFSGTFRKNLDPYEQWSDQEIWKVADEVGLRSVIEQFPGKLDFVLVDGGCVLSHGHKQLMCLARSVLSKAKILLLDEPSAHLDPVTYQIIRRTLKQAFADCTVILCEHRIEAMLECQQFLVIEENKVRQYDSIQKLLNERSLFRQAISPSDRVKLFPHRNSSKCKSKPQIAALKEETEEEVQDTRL
Chain of Cystic fibrosis transmembrane conductance regulator (Homo sapiens), P13569 [F508del] (P13569 as listed by the source): as above
Chain of Cytochrome P450 2E1 (P05181 whole entry): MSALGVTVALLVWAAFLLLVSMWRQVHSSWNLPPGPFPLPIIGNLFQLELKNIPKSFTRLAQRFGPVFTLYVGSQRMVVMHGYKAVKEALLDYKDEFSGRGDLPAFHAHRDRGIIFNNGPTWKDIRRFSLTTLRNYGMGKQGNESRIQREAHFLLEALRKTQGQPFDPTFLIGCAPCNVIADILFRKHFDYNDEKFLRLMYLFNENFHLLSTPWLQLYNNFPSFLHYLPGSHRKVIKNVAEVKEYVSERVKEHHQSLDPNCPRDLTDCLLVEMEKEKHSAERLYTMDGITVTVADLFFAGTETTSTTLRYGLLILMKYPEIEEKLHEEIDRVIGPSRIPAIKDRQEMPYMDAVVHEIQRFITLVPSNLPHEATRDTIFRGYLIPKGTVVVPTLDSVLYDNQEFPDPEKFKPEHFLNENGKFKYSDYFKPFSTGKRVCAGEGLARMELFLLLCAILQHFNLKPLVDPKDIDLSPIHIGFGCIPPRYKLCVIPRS

With `CC(C)(C)c1c[nH]c2cc(NC(=O)c3c[nH]c4ccccc4c3=O)ccc12` as the compound, how does the clearance [1] read?
The clearance was 60.7 mL/min/kg.

And the EC50 [2]?
The EC50 was 9 nM.

What about the AUC(0-inf) [3] of the same compound?
Its AUC(0-inf) is 700 ng·h/mL.

And the Vd [4]?
Its Vd is 4.4 L/kg.

What about the half-life [5] of the same compound?
The half-life was 1.3 h.

For `Cn1ccc2ccc(NC(=O)c3c[nH]c4ccccc4c3=O)cc21`, which EC50 [2] is on record?
Its EC50 is 6400 nM.

With `O=C(Nc1ccc2c(c1)NCC2)c1c[nH]c2ccccc2c1=O` as the compound, how does the EC50 [2] read?
The EC50 was 400 nM.

Which EC50 [2] does the source give for `N#CCc1ccccc1NC(=O)c1c[nH]c2ccccc2c1=O` here?
The EC50 was 8500 nM.

For `O=C(c1cnccc1O)N(Cc1ccccc1)Cc1ccccc1`, which Activity [6] is on record?
Its Activity is 2%.

Which Activity [6] does the source give for `O=c1c(CNc2ccc3cc[nH]c3c2)c[nH]c2ccccc12` here?
Its Activity is 1%.

With `O=C(Nc1ccc2cn[nH]c2c1)c1c[nH]c2ccccc2c1=O` as the compound, how does the EC50 [2] read?
Its EC50 is 5600 nM.

With `CC(C)(C)c1ccc(NC(=O)c2c[nH]c3ccccc3c2=O)cc1C(=O)O` as the compound, how does the Activity [6] read?
The Activity was 13%.

Which EC50 [2] does the source give for `CC(C)(C)c1cc(F)c(NC(=O)c2c[nH]c3ccccc3c2=O)cc1O` here?
The EC50 was 2 nM.

And the half-life [7]?
Its half-life is 1.1 h.

And the Vd [8]?
Its Vd is 2.9 L/kg.

What about the AUC(0-inf) [9] of the same compound?
Its AUC(0-inf) is 520 ng·h/mL.

What about the clearance [10] of the same compound?
Its clearance is 62.9 mL/min/kg.

With `CC(C)(C)c1ccc(NC(=O)c2c[nH]c3ccccc3c2=O)cc1O` as the compound, how does the Vd [11] read?
Its Vd is 2.9 L/kg.

What about the EC50 [2] of the same compound?
Its EC50 is 3 nM.

And the clearance [12]?
Its clearance is 85.6 mL/min/kg.

What about the half-life [13] of the same compound?
The half-life was 0.7 h.

And the AUC(0-inf) [14]?
Its AUC(0-inf) is 260 ng·h/mL.

With `O=C(Nc1ccccc1)c1c[nH]c2ccccc2c1=O` as the compound, how does the EC50 [2] read?
Its EC50 is 1300 nM.

With `CCc1c[nH]c2cc(NC(=O)c3c[nH]c4ccccc4c3=O)ccc12` as the compound, how does the EC50 [2] read?
The EC50 was 100 nM.

For `CC(C)(C)c1cc(C(C)(C)C)c(NC(=O)c2c[nH]c3ccccc3c2=O)cc1O` [IVACAFTOR], which Vd [15] is on record?
The Vd was 0.7 L/kg.

And the clearance [16]?
The clearance was 7.4 mL/min/kg.

And the clearance [17]?
The clearance was 20 mL/min/kg.

What about the EC50 [2] of the same compound?
The EC50 was 3 nM.

And the half-life [18]?
Its half-life is 1.3 h.

What about the half-life [19] of the same compound?
The half-life was 13 h.

What about the AUC(0-inf) [20] of the same compound?
Its AUC(0-inf) is 4800 ng·h/mL.

And the IC50 [21]?
The IC50 was over 20000 nM.

What about the AUC [22] of the same compound?
The AUC was 13500 ng·h/mL.

And the Vd [23]?
Its Vd is 2.2 L/kg.

And the half-life [24]?
The half-life was 6.7 h.

What about the Vd [25] of the same compound?
Its Vd is 2.8 L/kg.

What about the F [26] of the same compound?
The F was 43%.

Which Activity [6] does the source give for `O=c1c(S(=O)(=O)Nc2ccc3cc[nH]c3c2)c[nH]c2ccccc12` here?
The Activity was 1%.

With `CCc1ccc(NC(=O)c2c[nH]c3ccccc3c2=O)cc1N` as the compound, how does the EC50 [2] read?
Its EC50 is 1700 nM.

With `CC(C)c1ccc(NC(=O)c2c[nH]c3ccccc3c2=O)cc1N` as the compound, how does the EC50 [2] read?
The EC50 was 300 nM.

For `CC(C)(C)c1ccc(NC(=O)c2c[nH]c3ccccc3c2=O)cc1CO`, which EC50 [2] is on record?
The EC50 was 100 nM.

With `CC(C)(C)c1ccc(NC(=O)c2c[nH]c3ccccc3c2=O)cc1F` as the compound, how does the EC50 [2] read?
The EC50 was 100 nM.

For `CC(C)(C)c1ccc(NC(=O)c2c[nH]c3ccccc3c2=O)cc1N`, which EC50 [2] is on record?
Its EC50 is 100 nM.

For `O=C(c1ccc2ccccc2c1O)N(Cc1ccccc1)Cc1ccccc1`, which EC50 [2] is on record?
The EC50 was 3500 nM.

With `CC(C)(C)c1cc(C(F)(F)F)c(NC(=O)c2c[nH]c3ccccc3c2=O)cc1O` as the compound, how does the EC50 [2] read?
Its EC50 is 3 nM.

Which EC50 [2] does the source give for `CC(C)(C)c1ccc(NC(=O)c2c[nH]c3ccccc3c2=O)cc1S(N)(=O)=O` here?
The EC50 was 5100 nM.

Which EC50 [2] does the source give for `CCc1cccc(CC)c1NC(=O)c1c[nH]c2ccccc2c1=O` here?
Its EC50 is 1500 nM.

Which Activity [6] does the source give for `O=C(Nc1cnc2ccccc2c1O)c1ccc2cc[nH]c2c1` here?
The Activity was 8%.

Source: ChEMBL document CHEMBL3352164, “Discovery of N-(2,4-di-tert-butyl-5-hydroxyphenyl)-4-oxo-1,4-dihydroquinoline-3-carboxamide (VX-770, ivacaftor), a potent and orally bioavailable CFTR potentiator” (J Med Chem, 2014)
